Converted amounts (≈) assume the structure as drawn.
Legend:
[1] = system: Escherichia coli; test: Antibacterial activity against Escherichia coli ATCC 25922 assessed as growth inhibition incubated for 18 hrs by broth dilution method; assay type: functional; details: ATCC 25922, 18 h
In short: (§1)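 Broth microdilution following CA-SFM recommendations. Inoculum was 10^5 CFU in Mueller-Hinton broth with two-fold serial drug dilutions. Plates were incubated 18 h at 37 °C. MIC was the lowest concentration giving complete inhibition of visible growth. Values are means, n = 3.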

[2] = system: Cryptococcus neoformans; test: Antifungal activity against Cryptococcus neoformans ATCC 208821 assessed as growth inhibition incubated for 36 hrs by resazurin dye based assay; assay type: functional; details: ATCC 208821, 36 h
In short: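 Cryptococcus was grown 3 days on YPD agar at 30 °C, suspended, and diluted in YNB broth to 2.5×10^3 CFU/mL. Cells were exposed to 0.008–32 μg/mL compound (final), in duplicate, for 36 h at 35 °C without shaking. Resazurin (0.006% final) was added for a further 3 h. MIC was read from absorbance at OD570–600. Means, n = 2.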

[3] = system: Acinetobacter baumannii; test: Antibacterial activity against Acinetobacter baumannii ATCC 19606 assessed as growth inhibition incubated for 18 hrs by resazurin dye based assay; assay type: functional; details: ATCC 19606 = CIP 70.34 = JCM 6841, 18 h
In short: (§2)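 Overnight cultures were diluted 40-fold in MHB and grown 1.5–2 h at 37 °C to mid-log phase. Cells were added at 5×10^5 CFU/mL final to two-fold compound dilutions (0.008–32 μg/mL final), in duplicate, for 18 h at 37 °C. Resazurin (0.001% final) was added for 2 h and MIC read by eye. Means, n = 2.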

[4] = Cytotoxicity against human HEK293 cells measured after 20 hrs by resazurin dye based fluorescence assay; assay type: cell-based
In short: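 HEK293 cells, 5,000/well in DMEM with 10% FBS, were exposed to compound for 20 h at 37 °C, 5% CO2. Resazurin (100 μM final) was added for 3 h, then fluorescence read at ex 560/em 590. Signal was normalised to tamoxifen (74 μg/mL, 0%) and untreated growth (100%), and CC50 came from dose-response fitting. Top dose 32 μg/mL. Means, n = 2.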

[5] = system: Klebsiella pneumoniae; test: Antibacterial activity against Klebsiella pneumoniae ATCC 700603 assessed as growth inhibition incubated for 18 hrs by resazurin dye based assay; assay type: functional; details: Klebsiella pneumoniae, 700603, 18 h; in short: as §2
[6] = system: Pseudomonas aeruginosa; test: Antibacterial activity against Pseudomonas aeruginosa ATCC 27853 assessed as growth inhibition incubated for 18 hrs by broth dilution method; assay type: functional; details: ATCC 27853, 18 h; in short: as §1
[7] = Hemolytic activity against Sprague-Dawley rat RBC assessed as release of hemoglobin at 50 uM incubated for 1 hr relative to control; assay type: ADME, cell-based, Erythrocyte; details: red blood cells (erythrocytes), read-out: Activity
In short: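 Fresh Sprague-Dawley rat erythrocytes were washed in saline and resuspended at 2% v/v. Cells were incubated with compound in DMSO/PBS for 1 h at 37 °C, then centrifuged at 200 g, and supernatant absorbance read at 540 nm. Results were normalised to DMSO/PBS (0%) and 0.1% Triton X-100 (100%). Single-point testing used 50 μM; HC50 came from 10-point curves. Means of three experiments.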

[8] = system: L6; test: Cytotoxicity against rat L6 cells measured after 72 hrs by alamar blue assay; assay type: cell-based; details: L6, 72 h
In short: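 Rat L6 myoblasts, 4×10^4/well in RPMI 1640 with L-glutamine and 10% FBS, received seven 3-fold dilutions (90 to 0.123 μg/mL) for 72 h. Alamar Blue was added for 2 h and fluorescence read at ex 536/em 588 nm. Podophyllotoxin served as reference. Means, n = 2.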

[9] = system: Pseudomonas aeruginosa; test: Potentiation of doxycycline-induced antibacterial activity against Pseudomonas aeruginosa ATCC 27853 assessed as concentration required to restore 2 ug/ml doxycycline activity measured after 18 hrs; assay type: functional
In short: (§3)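 Inoculum was 5×10^5 CFU in MHB with two-fold serial dilutions of adjuvant plus fixed doxycycline at 2 μg/mL. […] Repeated independently in triplicate.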

[10] = system: Staphylococcus intermedius; test: Antibacterial activity against Staphylococcus intermedius 1051997 assessed as growth inhibition incubated for 18 hrs by broth dilution method; assay type: functional; details: Staphylococcus intermedius, 1051997, 18 h; in short: as §1
[11] = system: Staphylococcus aureus; test: Antibacterial activity against Staphylococcus aureus ATCC 25923 assessed as growth inhibition incubated for 18 hrs by broth dilution method; assay type: functional; details: ATCC 25923, 18 h; in short: as §1
[12] = system: Candida albicans; test: Antifungal activity against Candida albicans ATCC 90028 assessed as growth inhibition incubated for 36 hrs by resazurin dye based assay; assay type: functional; details: ATCC 90028, 36 h
In short: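 Yeast was grown 3 days on YPD agar at 30 °C. Colonies were suspended and diluted in YNB broth to 2.5×10^3 CFU/mL, then added to two-fold compound dilutions (0.008–32 μg/mL final), in duplicate. Plates stood 36 h at 35 °C without shaking. Means, n = 2.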

[13] = system: Escherichia coli; test: Potentiation of doxycycline-induced antibacterial activity against Escherichia coli ATCC 25922 assessed as concentration required to restore 2 ug/ml doxycycline activity measured after 18 hrs; assay type: functional; in short: as §3
[14] = system: Pseudomonas aeruginosa; test: Potentiation of nalidixic acid-induced antibacterial activity against Pseudomonas aeruginosa ATCC 27853 assessed as concentration required to restore 2 ug/ml nalidixic acid activity measured after 18 hrs; assay type: functional
[15] = system: Staphylococcus aureus; test: Induction of membrane depolarization in Staphylococcus aureus measured after 15 mins by DiSC3(5) dye based spectrofluorometric method; assay type: functional, organism-based
In short: (§4)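 Bacteria were grown 24 h in MHB at 37 °C, washed in 250 mM sucrose with 5 mM MgSO4, and loaded with 3 μM DiSC3(5) for 1 h at 37 °C. Unbound dye was washed away before compound was added at varied concentrations. Fluorescence was recorded after 15 min on a spectrofluorometer, with pure 3 μM dye as the maximum. CTAB (0.01%) served as positive control.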

[16] = system: Pseudomonas aeruginosa; test: Disruption of membrane integrity in Pseudomonas aeruginosa PAO1 assessed as increase in extracellular ATP level by luciferin-luciferase reagent based luminescence assay; assay type: functional, organism-based
In short: (§5)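 Growing bacteria (P. aeruginosa PAO1 or S. aureus) in MHB at 37 °C were mixed 9:1 with compound, at 4× MIC, and vortexed for 1 s. Luciferin-luciferase reagent was added immediately and luminescence read for 5 s. ATP was quantified by internal standard addition. Squalamine served as positive control.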

[17] = system: Pseudomonas aeruginosa; test: Potentiation of chloramphenicol-induced antibacterial activity against Pseudomonas aeruginosa ATCC 27853 assessed as concentration required to restore 2 ug/ml chloramphenicol activity measured after 18 hrs; assay type: functional
[18] = system: Acinetobacter baumannii; test: Potentiation of doxycycline-induced antibacterial activity against Acinetobacter baumannii AYE assessed as concentration required to restore 2 ug/ml doxycycline activity measured after 18 hrs; assay type: functional; in short: as §3
[19] = system: Klebsiella pneumoniae; test: Potentiation of doxycycline-induced antibacterial activity against Klebsiella pneumoniae ATCC 13443 assessed as concentration required to restore 2 ug/ml doxycycline activity measured after 18 hrs; assay type: functional; in short: as §3
[20] = system: Klebsiella pneumoniae; test: Potentiation of nalidixic acid-induced antibacterial activity against Klebsiella pneumoniae ATCC 13443 assessed as concentration required to restore 2 ug/ml nalidixic acid activity measured after 18 hrs; assay type: functional
[21] = system: Escherichia coli; test: Potentiation of nalidixic acid-induced antibacterial activity against Escherichia coli ATCC 25922 assessed as concentration required to restore 2 ug/ml nalidixic acid activity measured after 18 hrs; assay type: functional
[22] = system: Pseudomonas aeruginosa; test: Induction of membrane depolarization in Pseudomonas aeruginosa measured after 15 mins by DiSC3(5) dye based spectrofluorometric method; assay type: functional, organism-based; in short: as §4
[23] = system: Pseudomonas aeruginosa; test: Potentiation of erythromycin-induced antibacterial activity against Pseudomonas aeruginosa ATCC 27853 assessed as concentration required to restore 2 ug/ml erythromycin activity measured after 18 hrs; assay type: functional
[24] = system: Staphylococcus aureus; test: Disruption of membrane integrity in Staphylococcus aureus assessed as increase in extracellular ATP level by luciferin-luciferase reagent based luminescence assay; assay type: functional, organism-based; in short: as §5
[25] = system: Klebsiella aerogenes; test: Disruption of membrane integrity in Enterobacter aerogenes EA289 assessed as increase in beta-lactamase hydrolysis by using chromogenic nitrocefin as substrate by spectrophotometry analysis; assay type: functional
In short: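 E. aerogenes EA289 was grown in MHB at 37 °C to OD600 0.5, washed in 20 mM potassium phosphate (pH 7.2) with 1 mM MgCl2, and readjusted to OD600 0.5. Cells were exposed to compound at 3.9–250 μM final with nitrocefin at 50 μg/mL final, at room temperature. Hydrolysis was followed as the absorbance rise at 490 nm.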

[26] = system: Acinetobacter baumannii; test: Potentiation of nalidixic acid-induced antibacterial activity against Acinetobacter baumannii AYE assessed as concentration required to restore 2 ug/ml nalidixic acid activity measured after 18 hrs; assay type: functional
[27] = system: Klebsiella pneumoniae; test: Antibacterial activity against Klebsiella pneumoniae ATCC 13443 assessed as growth inhibition; assay type: functional
[28] = system: Acinetobacter baumannii; test: Antibacterial activity against Acinetobacter baumannii AYE assessed as growth inhibition; assay type: functional

SMILES	MIC [1]	MIC [2]	MIC [3]	MIC [5]	MIC [6]	MIC [10]	MIC [11]	MIC [12]	CC50 at 20 h [4]	hemolysis at 1 h, 50 µM [7]	IC50 [8]	Activity [9]	also measured
O=C(NCCCNCCCCNCCCNC(=O)C(=O)c1c[nH]c2ccc(F)cc12)C(=O)c1c[nH]c2ccc(F)cc12.O=C(O)C(F)(F)F.O=C(O)C(F)(F)F	200 µM	9.9 µM	> 39.6 µM	> 39.6 µM	200 µM	50 µM	25 µM	> 39.6 µM	> 39.6 µM	0%	71.1 µM	12.5 µM	–
COC(=O)c1ccc2c(C(=O)C(=O)NCCCNCCCCNCCCNC(=O)C(=O)c3c[nH]c4cc(C(=O)OC)ccc34)c[nH]c2c1.O=C(O)C(F)(F)F.O=C(O)C(F)(F)F	> 200 µM	9 µM	> 36 µM	> 36 µM	> 200 µM	12.5 µM	> 200 µM	> 36 µM	> 36 µM	0.6%	63.6 µM	25 µM	–
O=C(NCCCNCCCCNCCCNC(=O)C(=O)c1c[nH]c2cc(C(F)(F)F)ccc12)C(=O)c1c[nH]c2cc(C(F)(F)F)ccc12.O=C(O)C(F)(F)F.O=C(O)C(F)(F)F	100 µM	4.4 µM	> 35.2 µM	35.2 µM	200 µM	50 µM	50 µM	35.2 µM	3.36 µM	3.2%	31.4 µM	100 µM	–

These reach a lower MIC [1]. Values come first.

MIC [1]	MIC [2]	MIC [3]	MIC [5]	MIC [6]	MIC [10]	MIC [11]	MIC [12]	SMILES	CC50 at 20 h [4]	hemolysis at 1 h, 50 µM [7]	IC50 [8]	Activity [9]	also measured
25 µM	2.2 µM	> 34.4 µM	34.4 µM	50 µM	3.12 µM	3.12 µM	> 34.4 µM	O=C(NCCCNCCCCNCCCNC(=O)C(=O)c1c[nH]c2ccc(Br)cc12)C(=O)c1c[nH]c2ccc(Br)cc12.O=C(O)C(F)(F)F.O=C(O)C(F)(F)F	14.1 µM	34.7%	19.8 µM	3.125 to 6.25 µM	Activity [13]: 1.68 µM; Activity [14]: >200 µM; Activity [15]: Dose-dependent effect; Activity [16]: Dose-dependent effect; Activity [17]: 26.9 µM; Activity [18]: 6.72 µM; Activity [19]: 13.4 µM; Activity [20]: 12.5 µM; Activity [21]: 100 µM; Activity [22]: Dose-dependent effect; Activity [23]: >200 µM; Activity [24]: Dose-dependent effect; Activity [25]: Dose-dependent effect; Activity [26]: 100 µM
25 µM (≈ 11.1 µg/mL)	–	–	–	90 µM (≈ 40 µg/mL)	–	–	–	C[C@H]1c2cccc(O)c2C(=O)C2=C(O)[C@]3(O)C(=O)C(C(N)=O)=C(O)[C@@H](N(C)C)[C@@H]3[C@@H](O)[C@@H]21 [DOXYCYCLINE]	–	–	–	–	MIC [27]: 25 µM (≈ 11.1 µg/mL); MIC [28]: 12.5 µM (≈ 5.56 µg/mL)

Reference: ChEMBL document CHEMBL4311975, “Exploration of the antibiotic potentiating activity of indolglyoxylpolyamines” (Eur J Med Chem, 2019)
